Data as given in ChEMBL document CHEMBL2321684, “Novel hybrids of optically active ring-opened 3-n-butylphthalide derivative and isosorbide as potential anti-ischemic stroke agents” (J Med Chem, 2013).
Where a name gives a salt, the structure may show the parent alone. Calls of active or inactive are those of the source. The rule behind the calls is not given here.

Assays:
[1] = Antiplatelet aggregation activity in rabbit platelets assessed as inhibition of ADP-induced platelet aggregation incubated for 5 mins prior to ADP-challenge measured within 5 mins by Born's turbidimetric analysis; format: functional, cell-based; conditions: Oryctolagus cuniculus
[2] = Antiplatelet aggregation activity in rabbit platelets assessed as inhibition of arachidonic acid-induced platelet aggregation incubated for 5 mins prior to arachidonic acid-challenge measured within 5 mins by Born's turbidimetric analysis; format: functional, cell-based; conditions: Oryctolagus cuniculus
Summary of the method: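 Rabbit citrated PRP was adjusted to 400−450 × 10⁹ platelets/L and preincubated for 5 min at 37 °C with vehicle DMSO or compound at 0.1−1.6 mM (at least five concentrations). Aggregation was induced with arachidonic acid (0.33 mM, per the methods text). Maximum aggregation rate was recorded over 5 min by Born's turbidimetry, and IC₅₀ was derived from inhibition versus vehicle (mean ± SD).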

[3] = Antiplatelet aggregation activity in rabbit platelets assessed as inhibition of ADP-induced platelet aggregation at 1 mM incubated for 5 mins prior to ADP-challenge measured within 5 mins by Born's turbidimetric analysis relative to control; format: functional; conditions: Oryctolagus cuniculus
Summary of the method: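 Rabbit carotid blood was citrated (3.8%, 9:1). PRP was adjusted with PPP to 400−450 × 10⁹ platelets/L. PRP was preincubated with compound or DMSO for 5 min at 37 °C, then aggregation was induced with ADP at 10 μM. Maximum aggregation rate was recorded over 5 min using Born's turbidimetry. Inhibition % was calculated versus vehicle; n = 6, mean ± SD.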

[4] = system: Mus musculus; assay: Antithrombotic activity in Swiss ICR mouse assessed as inhibition of collagen/adrenaline-induced acute systemic vascular thromboembolism at 160 mg/kg, po administered for 7 days prior to collagen/adrenaline-challenge measured up to 15 mins relative to control; format: functional, organism-based; set-up: dose 160 mg/kg
Summary of the method: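 Male Swiss ICR mice (30−35 g), n = 15 per group, dosed by gavage daily for 7 days in DMSO vehicle. Two hours after the last dose, mice received collagen (0.21 mg/kg) plus adrenaline (44.5 μg/kg) iv. Survival was monitored for 15 min and reported as % surviving.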

For `CCCC[C@H](OC(=O)CN1CCCC1)c1ccccc1C(=O)O[C@H]1CO[C@H]2[C@@H]1OC[C@H]2OC(=O)c1ccccc1[C@H](CCCC)OC(=O)CN1CCCC1`, the IC50 [1] was 800 µM and the IC50 [2] was 640 µM.
Compound `CCCC[C@@H](OC(C)=O)c1ccccc1C(=O)O[C@H]1CO[C@H]2[C@@H]1OC[C@H]2OC(=O)c1ccccc1[C@@H](CCCC)OC(C)=O` has an IC50 [1] of 710 µM and an IC50 [2] of 570 µM.
With `CCCC[C@H](OC(C)=O)c1ccccc1C(=O)O[C@H]1CO[C@H]2[C@@H]1OC[C@H]2OC(=O)c1ccccc1[C@H](CCCC)OC(C)=O` the IC50 [1] was 330 µM and the IC50 [2] was 210 µM.
`CCCC[C@H](OC(=O)CN1CCN(C)CC1)c1ccccc1C(=O)O` gave an inhibition at 1000 µM [3] of 6.94%.
Work on `CCCC[C@@H](OC(=O)CN1CCOCC1)c1ccccc1C(=O)O[C@H]1CO[C@H]2[C@@H]1OC[C@H]2OC(=O)c1ccccc1[C@@H](CCCC)OC(=O)CN1CCOCC1` yielded an IC50 [1] of 940 µM and an IC50 [2] of 800 µM.
With `CCCC[C@H](OC(=O)CN1CCN(CCO)CC1)c1ccccc1C(=O)O[C@H]1CO[C@H]2[C@@H]1OC[C@H]2OC(=O)c1ccccc1[C@H](CCCC)OC(=O)CN1CCN(CCO)CC1` the IC50 [1] was 490 µM and the IC50 [2] was 360 µM.
In the case of `CCCC[C@H](OC(=O)CN1CCN(C)CC1)c1ccccc1C(=O)O[C@@H]1CO[C@H]2[C@@H]1OC[C@@H]2O`, the inhibition at 1000 µM [3] is reported as 6.94%.
Compound `CCCC[C@@H](OC(=O)CN1CCCC1)c1ccccc1C(=O)O[C@H]1CO[C@H]2[C@@H]1OC[C@H]2OC(=O)c1ccccc1[C@@H](CCCC)OC(=O)CN1CCCC1` has an IC50 [1] of 1000 µM and an IC50 [2] of 910 µM.
In the case of `O[C@@H]1CO[C@H]2[C@@H]1OC[C@@H]2O` [ISOSORBIDE], the IC50 [1] is reported as 1350 µM, the IC50 [2] is reported as 1680 µM and the inhibition at 1000 µM [3] is reported as 6.94%.
`CCCC[C@H](OC(=O)CN1CCOCC1)c1ccccc1C(=O)O[C@H]1CO[C@H]2[C@@H]1OC[C@H]2OC(=O)c1ccccc1[C@H](CCCC)OC(=O)CN1CCOCC1` showed an IC50 [1] of 450 µM and an IC50 [2] of 320 µM.
`CCCC[C@H](OC(=O)CN1CCN(C)CC1)c1ccccc1C(=O)O[C@@H]1CO[C@H]2[C@@H]1OC[C@@H]2O[N+](=O)[O-]` gave an inhibition at 1000 µM [3] of 6.94%.
In the case of `CCCC[C@H](OC(=O)CN1CCN(C)CC1)c1ccccc1C(=O)O[C@H]1CO[C@H]2[C@@H]1OC[C@H]2O[N+](=O)[O-]`, the inhibition at 1000 µM [3] is reported as 6.94%.
`CCCC[C@H](OC(=O)CN1CCN(C)CC1)c1ccccc1C(=O)O[C@H]1CO[C@H]2[C@@H]1OC[C@H]2O` showed an inhibition at 1000 µM [3] of 6.94%.
With `CC(=O)Oc1ccccc1C(=O)O` [ASPIRIN] the Activity [4] was “Active” and the IC50 [2] was 140 µM.
Compound `CCCC[C@@H](OC(=O)CN1CCN(C)CC1)c1ccccc1C(=O)O[C@H]1CO[C@H]2[C@@H]1OC[C@H]2OC(=O)c1ccccc1[C@@H](CCCC)OC(=O)CN1CCN(C)CC1` has an IC50 [1] of 360 µM and an IC50 [2] of 270 µM.
For `CCCC[C@@H](OC(=O)CN1CCN(CCO)CC1)c1ccccc1C(=O)O[C@H]1CO[C@H]2[C@@H]1OC[C@H]2OC(=O)c1ccccc1[C@@H](CCCC)OC(=O)CN1CCN(CCO)CC1`, the IC50 [1] was 750 µM and the IC50 [2] was 630 µM.
Work on `Clc1ccccc1CN1CCc2sccc2C1` [TICLOPIDINE HYDROCHLORIDE] yielded an IC50 [1] of 360 µM.
